Results on 15 compounds are retold here after PubChem BioAssay.

Calls of active or inactive are those of the source.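 Rule for the calls, unless noted: active = viability at or under a set limit in both replicates, limit being median viability minus 3 SD (cut at about 48% in these data, passing the limit was not always enough); inconclusive = at or under the limit in just one replicate; inactive = at or above the limit in both replicates.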

Usually viability stands for a read-out of living cells in per cent, often relative to untreated cells. One may read the inhibition as the relative decrease from the control value, in per cent.

Test [1] can be described thus: reducers of endogenous Her2 protein level, primary screen, SKBR3 breast tumor cells, AlphaScreen, ATP viability (AID 461;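 active = Her2 level under about 52% in both replicate screens, with viability over 70% of control, limit read from the data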;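 for Her2 level: lower value means less Her2 protein in the cells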;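 for viability: percent of carrier control wells set as 100% viability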). The settings on record: 18-24 h, measured here: SKBR3 viability, ATP luminescence, at 10 µM.
Test [2] has as its target Receptor tyrosine-protein kinase erbB-2 (Homo sapiens) (UniProt P04626). The test is described as above. The following applies: 18-24 h, at 10 µM, stronger effect = lower value.
Test [3] in a line: SK-BR-3 cell growth inhibitors, pilot screen, 24 h, human (AID 572;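 active = viability at or below 10% of carrier control in both of two separate runs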;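 note: compound exposure lasted between 18 and 24 h rather than exactly 24 h; 100% = carrier-treated control wells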). The settings on record: SK-BR-3 viability, CellTiter-Glo luminescence, at 10 µM, stronger effect = lower value. In general terms: ATP-based viability assays read luminescence as a measure of living cells.
A short description of test [4]: HUVEC growth inhibition – cell-based, human, primary screen (AID 575;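 active = viability at or below 30% in both replicate assays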;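 note: 100% = median of untreated cell wells with 0.1% DMSO on each plate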). The following applies: HUVEC proliferation, CellTiter-Glo luminescence, 72 h; at 10 µM; stronger effect = lower value. An outline of the steps:
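material = primary HUVEC, no more than 12 passages | input = 1250 cells per well | controls = vehicle and MePR control wells | measured by = CTG luminescence | times = 72 h compound incubation | format = collagen-coated 384-well format | read-out = % viability vs DMSO wells | doses = single 10 µM dose, 0.1% DMSO, from 5x medium stock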

Test [5] in a line: growth inhibitors of H69AR lung tumor, primary screen, human, duplicate replicates (AID 580).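 Note: 100% = mean luminescence of untreated wells and 0% = no signal.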 The following applies: H69AR lung tumor cells viability, ATP luminescence, 72 h; at 10 µM; stronger effect = lower value.
Test [6] is described as follows: reversal of MRP1-mediated doxorubicin resistance, pilot screen, H69AR cells, doxorubicin co-treatment (AID 601;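 active = viability loss from added drug above about 55%, and viability with drug at most 40%, in both replicates, limit read from the data, passing the limit was not always enough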). The following applies: CellTiter-Glo, 72 h, at 10 µM; for differential viability (reversal): stronger effect = higher value.
The nature of test [7]: 384-well plate pilot, post-Golgi transport modulator project, inhibition of yeast transport mutant growth (AID 636; in the data active = inhibition above about 31%). The following applies: absorbance 615 nm, about 18 h, stronger effect = higher value.
The nature of test [8]: growth suppression of yeast trafficking mutant, preliminary HTS, modulators of trafficking downstream of Golgi apparatus project, 1536-format plate, OD 615 nm (AID 637; in the data active = inhibition above about 30%). The following applies: yeast transport mutant growth, absorbance 615 nm, 18 h; stronger effect = higher value.
The mark [9] stands for this setting: H69AR cells + 2 uM doxorubicin, measured here: viability with 2 uM doxorubicin, stronger effect = lower value.
The mark [10] stands for this setting: H69AR cells, compound alone cytotoxicity.

Chain of Receptor tyrosine-protein kinase erbB-2 (Homo sapiens) (P04626 whole entry, looked up): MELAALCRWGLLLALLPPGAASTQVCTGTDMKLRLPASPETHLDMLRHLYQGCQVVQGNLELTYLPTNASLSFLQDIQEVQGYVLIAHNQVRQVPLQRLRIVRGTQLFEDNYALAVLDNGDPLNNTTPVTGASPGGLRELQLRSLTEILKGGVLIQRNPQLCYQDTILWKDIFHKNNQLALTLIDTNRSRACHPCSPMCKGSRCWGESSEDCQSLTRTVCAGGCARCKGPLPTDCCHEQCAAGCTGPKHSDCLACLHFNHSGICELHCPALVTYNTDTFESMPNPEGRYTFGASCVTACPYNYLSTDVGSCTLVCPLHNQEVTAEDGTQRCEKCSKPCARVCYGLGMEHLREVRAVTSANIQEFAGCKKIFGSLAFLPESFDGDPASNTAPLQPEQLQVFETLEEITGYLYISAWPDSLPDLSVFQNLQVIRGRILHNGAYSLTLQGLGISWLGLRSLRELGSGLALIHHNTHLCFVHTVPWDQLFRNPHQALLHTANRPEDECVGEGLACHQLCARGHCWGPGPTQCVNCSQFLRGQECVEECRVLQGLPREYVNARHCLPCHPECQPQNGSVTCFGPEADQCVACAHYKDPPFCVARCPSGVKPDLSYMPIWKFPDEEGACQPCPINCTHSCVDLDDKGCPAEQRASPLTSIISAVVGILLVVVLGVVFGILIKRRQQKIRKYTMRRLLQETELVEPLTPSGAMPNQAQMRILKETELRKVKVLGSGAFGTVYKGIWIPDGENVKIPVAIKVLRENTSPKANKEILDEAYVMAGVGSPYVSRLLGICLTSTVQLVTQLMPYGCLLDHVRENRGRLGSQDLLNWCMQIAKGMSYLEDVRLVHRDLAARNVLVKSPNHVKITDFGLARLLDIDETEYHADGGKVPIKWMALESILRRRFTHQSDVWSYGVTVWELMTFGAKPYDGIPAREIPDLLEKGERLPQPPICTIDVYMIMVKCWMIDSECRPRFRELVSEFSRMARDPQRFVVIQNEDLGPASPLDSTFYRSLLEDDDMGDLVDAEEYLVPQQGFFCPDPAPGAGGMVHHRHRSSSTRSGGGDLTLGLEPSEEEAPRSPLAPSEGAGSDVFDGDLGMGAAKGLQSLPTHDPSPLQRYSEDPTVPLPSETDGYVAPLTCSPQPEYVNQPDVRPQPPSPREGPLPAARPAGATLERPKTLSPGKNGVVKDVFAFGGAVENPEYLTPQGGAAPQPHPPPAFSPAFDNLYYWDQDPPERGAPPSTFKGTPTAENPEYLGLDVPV

For `CCN1CCN(C(=O)c2cc3c(=O)n(C)c4ccccc4c3n2C)CC1`, the viability in test [1] is 110%; in test [3], 110% (inactive); in test [4], 88.2% (inactive); in test [5] it was 77.6% (inactive); in test [6] (setting [9]), 86.9%; in test [6] (setting [10]), 77.6%. Also, the Her2 level in test [2] was 94% (inactive). Moreover, the differential viability (reversal) in test [6] (H69AR cells + 2 uM doxorubicin) was -9.27% (inactive). The inhibition in test [7] is 0.4% (inactive); in test [8] it was -1.33% (inactive).
On to `Cc1nc(C)c2c(c1C(F)(F)F)-c1ccccc1C2(F)F`, for which the viability in test [1] was 98%; in test [3] it was 98% (inactive); in test [4], 102% (inactive); in test [5], 105% (inactive); in test [6] (setting [9]), 88.9%; in test [6] (setting [10]), 105%. In addition, the Her2 level in test [2] is 98% (inactive). The differential viability (reversal) in test [6] (H69AR cells + 2 uM doxorubicin) is 16.4% (inactive). The values for the inhibition in test [7] and in test [8] were -4.4% (inactive) and -5.08% (inactive), respectively.
Take `C/C(CC(O)(/C=N/O)c1ccccc1)=N\O` (stereo not given): the viability is 86% in test [1]; 86% (inactive) in test [3]; 107% (inactive) in test [4]; 94% (inactive) in test [5]; 91.1% in test [6] (setting [9]); 94% in test [6] (setting [10]). Moreover, the Her2 level in test [2] is 91.5% (inactive). The differential viability (reversal) in test [6] (H69AR cells + 2 uM doxorubicin) was 2.94% (inactive). The inhibition in test [7] was -0.26% (inactive); in test [8] it was 3.77% (inactive).
For `CCOc1ccccc1C(=O)NCC(=O)OCC(=O)N1C(C)CCCC1C` (stereo not given), the viability was 98.5% in test [1]; 98.5% (inactive) in test [3]; 102% (inactive) in test [4]; 103% (inactive) in test [5]; 93.4% in test [6] (setting [9]); 103% in test [6] (setting [10]). Also, the Her2 level in test [2] was 89% (inactive). Further, the differential viability (reversal) in test [6] (H69AR cells + 2 uM doxorubicin) was 9.78% (inactive). Further, the values for the inhibition in test [7] and in test [8] were -3.77% (inactive) and -3.02% (inactive), respectively.
Take `COCCCNC(=O)CSc1nc2ccc(N3CCOCC3)cc2c(=O)n1CCc1ccccc1`: the viability was 104% in test [1]; 104% (inactive) in test [3]; 70.3% (inactive) in test [4]; 94.9% (inactive) in test [5]; 99.9% in test [6] (setting [9]); 94.9% in test [6] (setting [10]). For the same compound, in test [2], the Her2 level is 87% (inactive). Also, the differential viability (reversal) in test [6] (H69AR cells + 2 uM doxorubicin) is -5.04% (inactive). The inhibition in test [7] is -2.73% (inactive); in test [8], -0.48% (inactive).
Consider `O=C(CSc1nnc(-c2cccs2)o1)NCC1CN(Cc2ccccc2)CCO1` (stereo not given), for which the viability in test [1] was 99.5%; in test [3], 99.5% (inactive); in test [4], 106% (inactive); in test [5], 85.1% (inactive); in test [6] (setting [9]), 98.8%; in test [6] (setting [10]) it was 85.1%. Further, the Her2 level in test [2] was 90.5% (inactive). Besides, the differential viability (reversal) in test [6] (H69AR cells + 2 uM doxorubicin) is -13.7% (inactive). Moreover, the inhibition in test [7] was -1.69% (inactive); in test [8] it was -1.9% (inactive).
With `N#Cc1nc(-c2cccs2)oc1NCc1ccc(Cl)cc1`, the viability in test [1] was 111%; in test [3], 111% (inactive); in test [4], 64.9% (inactive); in test [5], 73.8% (inactive); in test [6] (setting [9]), 87.9%; in test [6] (setting [10]), 73.8%. Moreover, the Her2 level in test [2] was 88.5% (inactive). For the same compound, in test [6] (H69AR cells + 2 uM doxorubicin), the differential viability (reversal) was -14.1% (inactive). Besides, the inhibition in test [7] was -5.66% (inactive); in test [8], 0.65% (inactive).
With `N/C(Cn1nnc(-c2ccccc2)n1)=N\O`, the viability was 97% in test [1]; 97% (inactive) in test [3]; 112% (inactive) in test [4]; 107% (inactive) in test [5]; 96.3% in test [6] (setting [9]); 107% in test [6] (setting [10]). Moreover, the Her2 level in test [2] is 87.5% (inactive). In test [6] (H69AR cells + 2 uM doxorubicin), the differential viability (reversal) was 11% (inactive). For the same compound, the inhibition is -2.5% (inactive) in test [7] and -5.08% (inactive) in test [8].
On to `O=C1CC(c2ccsc2)c2cc3c(cc2N1)OCCO3` (stereo not given), for which the viability is 103% in test [1]; 103% (inactive) in test [3]; 67.6% (inactive) in test [4]; 26.9% (active) in test [5]; 60.2% in test [6] (setting [9]); 26.9% in test [6] (setting [10]). The Her2 level in test [2] was 98.5% (inactive). Besides, the differential viability (reversal) in test [6] (H69AR cells + 2 uM doxorubicin) is -33.3% (inactive). In addition, the inhibition in test [7] is -2.93% (inactive); in test [8], -5.25% (inactive).
As for `NC(=O)CSCc1ccc(Br)cc1`, the viability in test [1] is 100%; in test [3], 100% (inactive); in test [4] it was 98.6% (inactive); in test [5] it was 108% (inactive); in test [6] (setting [9]), 108%; in test [6] (setting [10]), 108%. The Her2 level in test [2] is 91.5% (inactive). In test [6] (H69AR cells + 2 uM doxorubicin), the differential viability (reversal) was 0.415% (inactive). Also, the inhibition is -4.67% (inactive) in test [7] and 2.62% (inactive) in test [8].
For `CCOC(=O)CC(NS(=O)(=O)c1ccc(NC(C)=O)cc1)c1ccc(OCC)cc1` (stereo not given), the viability in test [1] was 115%; in test [3], 115% (inactive); in test [4], 110% (inactive); in test [5], 90.9% (inactive); in test [6] (setting [9]), 93.9%; in test [6] (setting [10]) it was 90.9%. For the same compound, the Her2 level in test [2] is 100% (inactive). Further, the differential viability (reversal) in test [6] (H69AR cells + 2 uM doxorubicin) was -2.94% (inactive). The inhibition is -7.63% (inactive) in test [7] and -4.91% (inactive) in test [8].
Consider `Cc1cccc(-n2ncc3c(N)ncnc32)c1`, for which the viability in test [1] was 94.5%; in test [3] it was 94.5% (inactive); in test [4], 51.3% (inactive); in test [5], 98.3% (inactive); in test [6] (setting [9]), 80.6%; in test [6] (setting [10]), 98.3%. The Her2 level in test [2] was 83.5% (inactive). In addition, the differential viability (reversal) in test [6] (H69AR cells + 2 uM doxorubicin) was 17.7% (inactive). For the same compound, the results for the inhibition in test [7] and in test [8] were -4.67% (inactive) and -1.31% (inactive), respectively.
As for `O=C(NCc1ccc2c(c1)OCO2)c1ccc(NS(=O)(=O)c2ccc3c(c2)OCCO3)cc1`, the viability in test [1] is 102%; in test [3], 102% (inactive); in test [4], 85.2% (inactive); in test [5], 106% (inactive); in test [6] (setting [9]) it was 90.9%; in test [6] (setting [10]), 106%. Also, the Her2 level in test [2] is 84.5% (inactive). Also, the differential viability (reversal) in test [6] (H69AR cells + 2 uM doxorubicin) is 15.4% (inactive). The inhibition is -8.11% (inactive) in test [7] and -3.65% (inactive) in test [8].
Turning to `Fc1cccc2sc(Nc3nnc(-c4ccco4)o3)nc12`, the viability was 109% in test [1]; 109% (inactive) in test [3]; 57.3% (inactive) in test [4]; 41.2% (active) in test [5]; 62.6% in test [6] (setting [9]); 41.2% in test [6] (setting [10]). Also, the Her2 level in test [2] is 37% (active). Besides, the differential viability (reversal) in test [6] (H69AR cells + 2 uM doxorubicin) is -21.4% (inactive). The inhibition in test [7] was -0.4% (inactive); in test [8], 0% (inactive).
Turning to `COc1ccccc1NC(=O)CSc1nnc(-c2ccncc2)o1`, the viability in test [1] was 108%; in test [3], 108% (inactive); in test [4] it was 111% (inactive); in test [5], 93.8% (inactive); in test [6] (setting [9]) it was 91.2%; in test [6] (setting [10]) it was 93.8%. For the same compound, in test [2], the Her2 level was 96% (inactive). For the same compound, in test [6] (H69AR cells + 2 uM doxorubicin), the differential viability (reversal) was 2.67% (inactive). Besides, the inhibition in test [7] is 0.91% (inactive); in test [8], -4.33% (inactive).
